This is an account of results in ChEMBL document CHEMBL3124922, “The antitumor agent PBT-1 directly targets HSP90 and hnRNP A2/B1 and inhibits lung adenocarcinoma growth and metastasis” (J Med Chem, 2014).

Active and inactive are the calls of the source. The rule behind the calls is not given here.

Data set [1] deals with CL1-5. The data set is described as follows: Antimigratory activity against human CL1-5 cells assessed as reduction of cell migration at 0.25 ug/ml after 1 to 12 hrs by wound healing assay relative to control. It is filed as functional, cell-based. A digest of the protocol: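 Cells grown to near-confluence in 6 cm dishes, monolayer scratched with a pipet tip, debris washed off with PBS; incubated at 37 °C and photographed at 0, 4, 8 and 12 h. Cells migrating into the cell-free zone counted. Triplicate samples, at least three independent experiments, mean ± SD.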

The target of data set [2] is T1, HSP90 and hnRNPA2/B1 (Homo sapiens, UniProt P08238+P22626). As to the kind of experiment: Inhibition of HSP90/hnRNPA2/B1 in human CL152 cells assessed as upregulation of E-cadherin expression after 5 hrs by Western blotting analysis. It is filed as cell-based. A general note: Immunoblotting shows a protein as a band on a membrane.
The target in data set [3] is T1, HSP90 and hnRNPA2/B1. As to the kind of experiment: Inhibition of HSP90/hnRNPA2/B1 in human PC9 cells assessed as reduction of slug expression at 0.5 ug/ml after 5 hrs by Western blotting analysis. Format: cell-based. To be noted: PC-9.
The test system of data set [4] is Mus musculus. The data set is described as follows: Toxicity in Balb/c nu/nu mouse xenografted with human CL1-5 cells at 10 mg/kg, ip qd administered 3 times per week measured 2 times per week for 28 days. Format: organism-based. Set-up: dose 10 mg/kg, route intraperitoneal. The following applies: in vivo, 672 h. A digest of the protocol:
(§1)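 Six-week-old male BALB/c nu/nu mice (SPF) given 1 × 10^6 CL1-5 cells s.c. in the right flank; at 100 mm^3 tumor volume (5–8 days), six mice per group randomized to compound 10 mg/kg/day or vehicle i.p. three times weekly. Volume from calipers as 0.5W²L; tumor volume and body weight recorded twice weekly.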
(In general: Xenograft models place foreign cells or tissue in a host animal.)

The target in data set [5] is T1, HSP90 and hnRNPA2/B1. As to the kind of experiment: Inhibition of HSP90/hnRNPA2/B1 in human CL152 cells assessed as reduction of slug expression at 0.5 ug/ml after 5 hrs by Western blotting analysis. It is filed as cell-based. A digest of the protocol: (§2)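 CL1-5 or CL152 cells exposed to a range of concentrations for 5 h; Slug (and E-cadherin) detected by Western blot with β-actin as loading control; representative of three experiments.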

The target in data set [6] is T1, HSP90 and hnRNPA2/B1. As to the kind of experiment: Inhibition of HSP90/hnRNPA2/B1 in human CL1-5 cells assessed as reduction of slug expression at >0.5 ug/ml up to 5 hrs by Western blotting analysis. It is filed as cell-based. A digest of the protocol: as §2
In data set [7] the target is T1, HSP90 and hnRNPA2/B1. As to the kind of experiment: Inhibition of HSP90/hnRNPA2/B1 in human CL1-5 cells assessed as upregulation of E-cadherin expression after 0.5 to 2 hrs by Western blotting analysis. It is filed as cell-based.
Data set [8] concerns CL1-5. As to the kind of experiment: Antitumor activity against human CL1-5 cells xenografted in Balb/c nu/nu mouse assessed as orthotopic tumor growth inhibition at 10 mg/kg/day, ip administered 3 times per week measured 2 times per week for 28 days. Format: functional, organism-based. A digest of the protocol: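 CL1-5 cells inoculated into the pleural cavity of 6-week-old BALB/c nu/nu mice (n = 6 per group); i.p. dosing with compound or DMSO vehicle three times weekly from day 5. At 28 days mice killed by CO2, organs formalin-fixed; tumor volume in excised lungs and metastatic nodule counts taken, mean ± SD of six mice.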

Data set [9] concerns CL1-5. The data set is described as follows: Antitumor activity against human CL1-5 cells xenografted in Balb/c nu/nu mouse assessed as subcutaneously implanted tumor growth inhibition at 10 mg/kg/day, ip administered 3 times per week measured 2 times per week for 28 days. Format: functional, organism-based. A digest of the protocol: as §1
Data set [10] has as its system CL1-5. The data set is described as follows: Antiinvasive activity against human CL1-5 cells after 20 hrs by matrigel-coated transwell assay. It is filed as functional, cell-based. A digest of the protocol:
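Transwell chambers (8 μm pores) coated with 5 μg/mL Matrigel; 2.5 × 10^4 cells seeded on top in medium with 10% NuSerum; after 20 h, cells reaching the lower side fixed in methanol, stained with 50 μg/mL propidium iodide and quantified by image analysis. Triplicate samples; mean ± SD of three independent experiments.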

In data set [11] the test system is CL1-5. The data set is described as follows: Reduction of filopodia formation in human CL1-5 cells at 0.1 to 0.75 ug/ml by immunofluorescence staining-based microscopic analysis. Format: functional, cell-based.
Data set [12] deals with T1, HSP90 and hnRNPA2/B1. As to the kind of experiment: Inhibition of HSP90/hnRNPA2/B1 in human CL1-5 cells assessed as reduction of slug expression at 0.5 ug/ml after 2 hrs by Western blotting analysis. It is filed as cell-based. A digest of the protocol: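 CL1-5 cells exposed to 0.5 μg/mL for 0.5, 1 or 2 h; Slug in cell extracts detected by Western blot with β-actin as loading control; representative of three experiments.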

The target in data set [13] is T1, HSP90 and hnRNPA2/B1. As to the kind of experiment: Binding affinity to HSP90/hnRNPA2/B1 in human CL1-5 cell lysate after 1 hr by affinity chromatographic analysis. It is filed as cell-free. A digest of the protocol: (§3)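 CL1-5 lysate (10 mg protein; Tris pH 8.0 lysis buffer) held with or without 1 mM free ligand for 1 h, then loaded at 4 °C onto Sepharose 4B carrying the coupled ligand, with uncoupled beads as control. Washed with T buffer, eluted with 4 M urea/1 M NaCl; flow-through, wash and eluate probed by Western blot for HSP90, hnRNP A2/B1, HSP70 and β-actin.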

The target of data set [14] is T1, HSP90 and hnRNPA2/B1. As to the kind of experiment: Inhibition of HSP90/hnRNPA2/B1 in human CL1-5 cells assessed as reduction of slug expression at 0.25 ug/ml up to 5 hrs by Western blotting analysis. Format: cell-based. A digest of the protocol: as §2
Data set [15] deals with T1, HSP90 and hnRNPA2/B1. As to the kind of experiment: Inhibition of HSP90/hnRNPA2/B1 in human CL1-5 cells. It is filed as cell-based.
Data set [16] has as its system CL1-5. The data set is described as follows: Binding affinity to HSP70 in human CL1-5 cell lysate after 1 hr by affinity chromatographic analysis. Format: cell-free. A digest of the protocol:
as §3

Data set [17] addresses T1, HSP90 and hnRNPA2/B1. As to the kind of experiment: Inhibition of HSP90/hnRNPA2/B1 in human CL1-5 cells assessed as reduction of slug expression at >0.5 ug/ml after 24 hrs by Western blotting analysis. It is filed as cell-based.

T1 sequence (P08238 whole entry, looked up): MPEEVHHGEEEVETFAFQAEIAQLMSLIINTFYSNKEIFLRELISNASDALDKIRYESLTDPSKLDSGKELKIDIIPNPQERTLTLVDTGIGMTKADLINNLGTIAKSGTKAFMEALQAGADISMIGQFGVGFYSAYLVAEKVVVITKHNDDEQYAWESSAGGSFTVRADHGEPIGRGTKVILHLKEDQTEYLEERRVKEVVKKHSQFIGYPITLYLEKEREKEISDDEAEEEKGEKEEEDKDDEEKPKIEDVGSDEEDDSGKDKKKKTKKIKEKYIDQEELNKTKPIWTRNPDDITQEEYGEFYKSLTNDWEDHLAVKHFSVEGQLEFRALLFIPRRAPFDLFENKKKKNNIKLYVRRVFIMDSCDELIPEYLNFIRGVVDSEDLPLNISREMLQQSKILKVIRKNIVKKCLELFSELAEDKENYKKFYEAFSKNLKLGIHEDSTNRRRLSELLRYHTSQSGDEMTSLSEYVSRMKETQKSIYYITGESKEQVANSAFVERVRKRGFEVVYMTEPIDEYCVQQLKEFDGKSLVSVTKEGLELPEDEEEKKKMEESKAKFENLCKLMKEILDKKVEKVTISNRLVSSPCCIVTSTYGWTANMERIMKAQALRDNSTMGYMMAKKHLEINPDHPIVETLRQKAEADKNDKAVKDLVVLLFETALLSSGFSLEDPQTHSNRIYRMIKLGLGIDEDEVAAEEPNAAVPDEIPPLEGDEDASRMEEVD
T1 sequence (P22626 whole entry, looked up): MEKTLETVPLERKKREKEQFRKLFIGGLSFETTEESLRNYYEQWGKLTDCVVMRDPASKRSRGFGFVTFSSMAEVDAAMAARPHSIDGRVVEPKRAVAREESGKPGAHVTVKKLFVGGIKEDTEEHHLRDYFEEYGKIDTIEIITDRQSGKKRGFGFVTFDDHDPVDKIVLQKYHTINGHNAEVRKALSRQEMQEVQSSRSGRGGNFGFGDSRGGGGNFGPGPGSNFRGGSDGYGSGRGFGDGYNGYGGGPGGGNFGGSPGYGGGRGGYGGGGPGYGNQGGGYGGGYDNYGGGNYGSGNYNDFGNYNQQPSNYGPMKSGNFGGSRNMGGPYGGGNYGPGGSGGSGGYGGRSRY

Consider `COc1ccc2c(CN3CCC(CO)CC3)cc3cc4c(cc3c2c1)OCO4`, for which the outcome in data set [1] and in data set [11] was Active. Also, the inhibition entry in data set [2] and in data set [7] was “Dose-dependent effect” throughout. For the same compound, the inhibition entry in data set [3], in [5], in data set [6] and in data set [12] was “Active” each time. The Activity entry is “Non-toxic” in data set [4] and “Dose-dependent effect” in [10]. Also, the TGI entry in data set [8] and in data set [9] was “Active” in each case.
The IC50 is the concentration needed to halve the response being measured. Take `Cl.Cl.NCCOCCOCCOCCOc1ccc2c(CN3CCC(CO)CC3)cc3cc4c(cc3c2c1)OCO4`: the result in data set [13] was Active. The inhibition result in data set [14] is “inactive”. This compound came in with an IC50 in data set [15] of 0.5 µg/mL. Also, the outcome in [16] was inactive. Moreover, in data set [17], the inhibition entry is “Active”.
